Data reported in ChEMBL document CHEMBL4680306, “The 3-D conformational shape of N-naphthyl-cyclopenta[d]pyrimidines affects their potency as microtubule targeting agents and their antitumor activity” (Bioorg Med Chem, 2021).
Active and inactive are the calls of the source. No cut-off for these calls is given here.

Experiments:
[1] = Induction of microtubule depolymerisation in rat A-10 cell line measured after 18 hrs by indirect immunofluorescence method; settings: a10
Procedure, shortened: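 Rat A-10 cells, chosen because they arrest in interphase without significant mitotic accumulation, were exposed to compounds for 18 h. Cellular microtubules were then visualized by indirect immunofluorescence. EC50 values come from at least three independent experiments.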

[2] = Inhibition of bovine tubulin polymerization assessed as reduction in extent of assembly preincubated for 15 mins followed by addition of reaction mixture measured after 20 mins by turbidimetric assay; parameters: species or system Bos taurus
Procedure, shortened: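 After chilling, GTP was added (0.4 mM final). Turbidity at 350 nm was read after a jump from 0 °C to 30 °C.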

U-251 [3] = test: Cytotoxicity against human U251 cell line assessed as inhibition of cell growth after 48 hrs by SRB assay; type: functional, cell-based; settings: U-251, 48 h
[4] = Relative resistance, ratio of IC50 for inhibition of beta3 Tubulin (unknown origin) expressed in human HeLa cell line assessed as inhibition of cell proliferation to IC50 antiproliferative activity against human HeLa cells
MDA-MB-435 = test: Antiproliferative activity against human MDA-MB-435 cell line assessed as inhibition of cell proliferation measured after 48 hrs by SRB assay; type: functional, cell-based; settings: MDA-MB-435, 48 h
Procedure, shortened: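 MDA-MB-435 melanoma cells were assessed by sulforhodamine B assay. IC50 is the mean ± SD of at least three independent experiments, each run in triplicate.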

[5] = Antiproliferative activity against human SK-OV-3 MDR-1-6/6 cells expressing Pgp assessed as decrease in cell growth measured after 48 hrs by SRB method; type: functional; settings: SK-OV-3, 48 h
SK-OV-3 = test: Antiproliferative activity against human SK-OV-3 cells assessed as decrease in cell growth measured after 48 hrs by SRB method; type: functional, cell-based; settings: SK-OV-3, 48 h
HeLa = test: Antiproliferative activity against human HeLa cells assessed as decrease in cell growth measured after 48 hrs by SRB method; type: functional, cell-based
[6] = Relative resistance, ratio of IC50 for antiproliferative activity against human SK-OV-3 MDR-1-6/6 cells expressing Pgp to IC50 antiproliferative activity against human SK-OV-3 cells; type: functional
Bos taurus [7] = species on record: Bos taurus; test: Inhibition of [3H]colchicine binding to bovine tubulin at 1 uM measured after 10 mins by scintillation counting
Procedure, shortened: (§1)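 Purified bovine brain tubulin at 1.0 µM was mixed with 5.0 µM [3H]colchicine and inhibitor, plus components that stabilize colchicine binding, in 5% DMSO; tubulin was added last, on ice. Binding ran 10 min at 37 °C and was stopped with ice water. Mixtures were filtered through stacked DEAE-cellulose filters, and bound radiolabel was measured by scintillation counting.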

Bos taurus [8] = species on record: Bos taurus; test: Inhibition of [3H]colchicine binding to bovine tubulin at 5 uM measured after 10 mins by scintillation counting; procedure, shortened: as §1
U-251 [9] = test: Antitumour activity against human U251 cells xenografted in NCr athymic nude nu/nu mouse assessed as decrease in tumour growth at 50 mg/kg once in a week; type: functional, organism-based

| SMILES | EC50 [1] [nM] | IC50 [2] [nM] | IC50 (U-251 [3]) [nM] | Ratio IC50 [4] | IC50 (MDA-MB-435) [nM] | IC50 [5] [nM] | IC50 (SK-OV-3) [nM] | IC50 (HeLa) [nM] | Ratio IC50 [6] | inhibition (Bos taurus [7]) [%] | inhibition (Bos taurus [8]) [%] | inhibition (U-251 [9]) |
| --- | --- | --- | --- | --- | --- | --- | --- | --- | --- | --- | --- | --- |
| COc1ccc2c(N(C)c3nc(C)nc4c3CCC4)cccc2c1 | > 10000 | > 20000 | 88.3 | – | – | – | – | – | – | – | – | – |
| COc1cccc2cc(N(C)c3nc(N)nc4c3CCC4)ccc12 | 26 | – | – | 0.8 | 8.7 | 19.6 | 14.9 | 12.6 | 1.3 | – | – | – |
| COc1ccc(N(C)c2nc(C)nc3c2CCC3)cc1 | 26 | 1600 | – | – | – | 16.4 | – | – | – | 70 | 92 | – |
| Cn1nnc2c(C(N)=O)ncn2c1=O | – | – | – | – | – | – | – | – | – | – | – | Active |
| COc1ccc(N(C)c2nc(C)nc3c2CC(C)C3)cc1 (stereo not drawn) | 282 | – | – | – | 25.7 | – | – | – | – | – | – | – |
| COc1ccc(N(C)c2nc(C)nc3c2CCC3)c2ccccc12 | 500 | 1400 | 35.1 | 0.7 | 230 | 400 | 330 | 250 | 1.2 | – | 72 | – |
